Here are results for 19 compounds from ChEMBL document CHEMBL2321805, “N-methyldihydroquinazolinone derivatives of Retro-2 with enhanced efficacy against Shiga toxin” (J Med Chem, 2013).

Calls of active or inactive are those of the source. The calls are words filed in the database; no cut-off is given here.

Assay [1] has as its system HeLa. Description: Inhibition of shiga toxin retrograde transport in human HeLa cells after 20 mins by sulfation assay relative to control. Type of assay: functional.
In assay [2] the test system is HeLa. In words: Cytoprotective activity against shiga toxin-induced cytotoxicity in human HeLa cells at 30 uM incubated for 4 hrs prior to shiga toxin addition measured after 20 hrs by liquid scintillation counting analysis. Type of assay: functional, cell-based.
For assay [3], the system named is HeLa. In words: Cytoprotective activity against shiga toxin-induced cytotoxicity in human HeLa cells at 30 uM incubated for 4 hrs prior to shiga toxin addition measured after 20 hrs by liquid scintillation counting analysis relative to Retro-2. Type of assay: functional.
The subject of assay [4] is HeLa. Description: Inhibition of shiga toxin retrograde transport in human HeLa cells assessed as relocalization of syntaxin 5 at 20 uM after 30 mins by immunofluorescence staining. Format: functional, cell-based. A digest of the protocol:
(§1)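 HeLa cells were treated for 30 min with 20 μM compound or DMSO carrier, then fixed. They were immunolabeled for syntaxin 5 and the Golgi marker giantin and imaged by confocal microscopy with a 60× oil objective (NA 1.4). Maximum projections of 6–8 Z slices at 250 nm spacing are shown.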

Assay [5] deals with HeLa. Description: Inhibition of shiga toxin retrograde transport in human HeLa cells assessed as change in golgi apparatus morphology at 20 uM after 30 mins by immunofluorescence staining. Format: functional, cell-based. In outline:
as §1

As for `Cc1ccc(C2N(C)c3ccccc3C(=O)N2c2ccccc2)s1` (racemic), the “inhibition (INH)” value with HeLa [1] is on record as 38.7%. Further, the 50% effective concentration (EC50) in the assay with HeLa [2] came out at 10.2 µM. In the assay on HeLa [3], this compound gave an Activity of 275%.
As for `Cc1ccc(C2Nc3ccccc3C(=O)N2c2ccccc2)s1` (racemic), in the assay with HeLa [4], the inhibition entry was “Active”. Further, the “inhibition (INH)” value with HeLa [1] stood at 36.9%. Besides, in the assay on HeLa [2], the response was half-maximal at 27.3 µM (EC50). This compound returned an Activity in the assay with HeLa [3] of 100%.
In the case of `Cc1nc(-c2ccc(C3Nc4ccccc4C(=O)N3c3ccccc3)s2)cs1` (racemic), the “inhibition (INH)” value with HeLa [1] stood at 0%. In addition, the concentration giving a half-maximal response (EC50) in the assay with HeLa [2] came to 1.4 µM. Moreover, the Activity in the assay on HeLa [3] is given as 271%.
In turn, `CN1c2ccccc2C(=O)N(c2ccccc2)C1c1ccc(-c2ccccc2)s1` (racemic) gave a 50% effective concentration (EC50) in the assay with HeLa [2] of 2.1 µM. The same compound displayed an Activity in the assay with HeLa [3] of 309%.
In the assay on HeLa [2], `Cc1ccc(C2Nc3ccccc3C(=O)N2c2ccccc2Cl)s1` (racemic) yielded a 50% effective concentration (EC50) of 14.8 µM. In the assay on HeLa [3], this compound had an Activity of 211%.
For the compound `CCc1ccc(C2N(C)c3ccccc3C(=O)N2c2ccccc2)s1` (racemic), in the assay with HeLa [1], the “inhibition (INH)” value amounted to 0%. The same compound registered a concentration for a half-maximal effect (EC50) with HeLa [2] of 4.2 µM. This compound came in with an Activity in the assay with HeLa [3] of 323%.
As to `CCc1ccc(C2Nc3ccccc3C(=O)N2c2ccccc2)s1` (racemic), in the assay on HeLa [1], the “inhibition (INH)” value is recorded as 13.5%. Besides, the EC50 in the assay with HeLa [2] stood at 8.7 µM. Moreover, the Activity with HeLa [3] is recorded as 166%.
Take `Cc1nc(-c2ccc(C3N(C)c4ccccc4C(=O)N3c3ccccc3)s2)cs1` (racemic): the inhibition result with HeLa [5] and with HeLa [4] was “Active” each time. Moreover, the “inhibition (INH)” value with HeLa [1] came to 0%. This compound showed a 50% effective concentration (EC50) in the assay with HeLa [2] of 0.3 µM. Besides, the Activity in the assay with HeLa [3] came out at 301%.
In the assay with HeLa [2], `CSc1ccccc1N1C(=O)c2ccccc2N(C)C1c1ccc(C)s1` (racemic) yielded an EC50 of 3.8 µM. In the assay with HeLa [3], this compound came in with an Activity of 150.6%.
In the case of `O=C1c2ccccc2NC(c2ccc(-c3ccccn3)s2)N1c1ccccc1` (racemic), the EC50 in the assay on HeLa [2] is 12 µM. In the assay with HeLa [3], this compound showed an Activity of 468%.
`Cc1ccc(C2N(C)c3ccccc3C(=O)N2c2ccccc2I)s1` (racemic): it took 5.4 µM to reach a half-maximal effect with HeLa [2] (EC50). Besides, the Activity in the assay on HeLa [3] was 254%.
The corresponding values for `COc1ccccc1N1C(=O)c2ccccc2N(C)C1c1ccc(C)s1` (racemic) are 5.4 µM and 264.4%.
The corresponding values for `O=C1c2ccccc2NC(c2ccc(-c3cccs3)s2)N1c1ccccc1` (racemic) are 5.1 µM and 111.6%.
For the compound `Cc1ccc(C2Nc3ccc(F)cc3C(=O)N2c2ccccc2)s1` (racemic), in the assay on HeLa [2], a half-maximal response (EC50) required 10.6 µM. Besides, in the assay with HeLa [3], the Activity came out at 167.2%.
Take `CSc1ccc(C2Nc3ccccc3C(=O)N2c2ccccc2)s1` (racemic): the concentration giving a half-maximal response (EC50) in the assay with HeLa [2] was found to be 7.8 µM. Moreover, in the assay on HeLa [3], the Activity was 249%.
For the compound `CN1c2ccccc2C(=O)N(c2ccccc2)C1c1ccc(-c2ccco2)s1` (racemic), a half-maximal response in the assay with HeLa [2] (EC50) required 1.5 µM. In the assay on HeLa [3], this compound showed an Activity of 140.4%.
On the same counts, the results for `CN1c2ccccc2C(=O)N(c2ccccc2)C1c1ccc(Br)s1` (racemic) are 3.4 µM and 118%.
Regarding `Cc1ccc(C2N(C)c3ccccc3C(=O)N2c2ccccc2Cl)s1` (racemic), it took 8.2 µM to reach a half-maximal effect with HeLa [2] (EC50). Further, in the assay with HeLa [3], the Activity was determined as 230%.
In the case of `O=C1c2ccccc2NC(c2ccc(-c3ccco3)s2)N1c1ccccc1` (racemic), the EC50 with HeLa [2] amounted to 4 µM. The compound also returned an Activity in the assay on HeLa [3] of 438%.

Broadly, the EC50 is the concentration that produces a half-maximal response. High values mean weaker potency, low ones greater potency.
